Screening results: PubChem BioAssay, several laboratories
Scp1 inh – Scp-1 phosphatase inhibitors, primary screen, biochemical, colorimetric, uHTS; Carboxy-terminal domain RNA polymerase II polypeptide A small phosphatase 1 (Homo …; Recombinant Scp1, phosphopeptide, malachite green phosphate absorbance; inhibition, % at 20 µM; 0.88% of 340,000 active; AID 493091, 2011;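 active means inhibition above about 50% at 20 µM, limit read from the data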;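 further: plate controls were DMSO wells with enzyme for no effect and wells lacking enzyme for full effect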
Target sequence (Q9GZU7 76-261 limits assumed): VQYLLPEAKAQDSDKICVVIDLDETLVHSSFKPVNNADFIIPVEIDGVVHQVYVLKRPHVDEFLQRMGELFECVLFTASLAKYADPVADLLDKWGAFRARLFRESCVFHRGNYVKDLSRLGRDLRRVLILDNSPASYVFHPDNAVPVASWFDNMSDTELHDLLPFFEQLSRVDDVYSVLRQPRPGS
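Test system: SCP-1 phosphatase catalytic domain, residues 76-261; measured by: colorimetric phosphate reagent with accelerator and stabiliser, absorbance at 630 nm; timing: enzyme reaction 45 min at room temperature, colour 5 min, stabilisation 30 min; also added: Phosphorylated 17-residue peptide substrate; compound dosing: one concentration, 20 µM, with 1.0% DMSO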
GRK2 inh – compounds blocking aptamer binding on GRK2 – biochemical, human GRK2, bead flow cytometry, HTS, primary screen | AID 488847, 2010 | FAM-aptamer displacement from GRK2 | Beta-adrenergic receptor kinase 1 (Homo sapiens), P25098 | 0.59% of 330,000 active | inhibition of aptamer binding, % at 10 µM;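 active means inhibition of aptamer binding above 40%, roughly 3 SD of noise, on plates passing a quality check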;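 further: median bead fluorescence of bound FAM aptamer so fluorescent compounds give negative values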
DNMT1 block – human DNMT1 methyltransferase inhibitors, primary screen, biochemical, molecular beacon, fluorescence, HinP1I cleavage, uHTS; DNA (cytosine-5)-methyltransferase 1 (Homo sapiens), P26358; inhibition (reported as % activation of signal), % at 10 µM; 0.83% of 360,000 active; AID 588458, 2011; in the data active means inhibition above about 50%
SUMO1-SIM PPI – modulators of SUMO1 protein-protein interactions, primary screen, biochemical, uHTS. inhibition, % at 20 µM. SUMO1 binding to a labelled peptide, TR-FRET, 1 h. 0.33% of 360,000 active. Small ubiquitin-related modifier 1 (Homo sapiens), P63165. AID 602429, 2012; in the data active means inhibition above about 37%
Target sequence (P63165 whole entry, looked up): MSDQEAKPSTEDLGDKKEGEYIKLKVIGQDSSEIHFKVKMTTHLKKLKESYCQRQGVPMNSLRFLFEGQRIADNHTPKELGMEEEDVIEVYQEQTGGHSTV
STEP block – STEP phosphatase inhibitors, primary screen, biochemical, fluorescence intensity, uHTS | recombinant STEP, OMFP fluorogenic substrate | inhibition, % at 20 µM | 0.25% of 360,000 active | AID 588621, 2011;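 active means inhibition at 20 µM, scaled per plate between control wells, above about 37%, limit read from the data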;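 further: 0% = DMSO with enzyme and substrate and 100% = substrate only without enzyme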
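medium = Bis-Tris buffer pH 6.0, 2.5 mM DTT, 0.005% Tween 20 | test system = STEP (striatal-enriched tyrosine phosphatase) enzyme, cell-free | measure = normalized % inhibition | compound dosing = 20 µM, 1% DMSO | also added = 25 µM OMFP | schedule = reaction 20 min, ambient temperature | measured by = fluorescence read at 480 nm ex / 540 nm em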
LMPTP block – LMPTP phosphatase inhibitors, primary screen, biochemical, fluorescence intensity, uHTS; recombinant LMPTP-A, OMFP fluorogenic substrate; 0.22% of 360,000 active; inhibition, % at 20 µM;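 active means compounds that cut the enzyme signal by at least half of the control window in the single-dose screen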;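 further: plate controls were DMSO wells with enzyme plus substrate for no effect and substrate without enzyme for full effect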
Target sequence (P24666 whole entry, looked up): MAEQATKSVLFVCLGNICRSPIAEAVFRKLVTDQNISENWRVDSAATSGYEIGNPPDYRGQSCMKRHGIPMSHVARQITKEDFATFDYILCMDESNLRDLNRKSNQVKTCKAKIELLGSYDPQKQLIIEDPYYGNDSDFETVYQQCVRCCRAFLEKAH
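Assay system: LMPTP-A enzyme. Input: 0.625 nM LMPTP-A final. Probe or stimulus: 400 µM OMFP. Compound dosing: single 20 µM dose. Schedule: 50 min dark incubation at room temperature. Detection: fluorescence intensity of OMFP turnover product. Read-out: percent inhibition versus substrate-only and uninhibited controls. Benchmarks: no-enzyme low control, uninhibited high control.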
GRK2 inh confirm – GRK2 aptamer-displacing inhibitors, retest, confirmation, biochemical, cherry pick 1, bead flow cytometry | shares compounds with GRK2 inh | bead-bound GRK2, FAM-aptamer displacement | aptamer displacement, % at 10 µM | 4% of 2,000 active | AID 504451, 2011;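 active means aptamer displacement above 40%, near three times the noise of non-fluorescent compounds, on plates passing quality checks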;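 further: negative values mostly reflect intrinsic compound fluorescence rather than true enhancement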
Aptamer quench 1 – quenches fluorescent RNA aptamer, GRK2 hit artifact; shares compounds with GRK2 inh; Fluorescent RNA aptamer beads, quenching, flow cytometry; stronger effect = higher value; fluorescence change (kMESF span), kMESF (no concentration beside the values); 110 tested, under 10 active;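 active means compounds whose bead fluorescence drops by more than 37 kMESF across the dose range, marking them as dye quenchers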
FAM quench CP1 – quenches fluorescent RNA aptamer, GRK2 hit artifact | shares compounds with GRK2 inh | Carboxyfluorescein RNA aptamer on beads, flow cytometry quenching; stronger effect = lower value | fluorescence response (% of DMSO), % at 10 µM | 2,000 tested, under 10 active | AID 504580;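 active means compounds that quench the bead-bound fluorescent RNA probe, cutting fluorescence to under half of the solvent control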;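 further: counterscreen run without GRK2 so only probe quenching by compound is measured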
GRK2 CP2 – GRK2 aptamer-displacing inhibitors, hit retest, confirmation, biochemical, cherry pick 2, bead flow cytometry; shares compounds with GRK2 inh; bead-bound GRK2, FAM-aptamer displacement; inhibition of aptamer binding, % at 10 µM; 360 tested, under 10 active; AID 504782, 2011;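 active means inhibition of aptamer binding above 40%, about triple the noise seen with nonglowing compounds, on plates passing quality control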;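 further: negative values mostly come from compounds that fluoresce themselves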
FAM quench CP2 – quenches fluorescent RNA aptamer, GRK2 hit artifact. 360 tested, under 10 active. shares compounds with GRK2 inh. fluorescence response vs DMSO, % at 10 µM. AID 588494. carboxyfluorescein RNA aptamer beads, flow cytometry quenching; stronger effect = lower value;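 active means response vs DMSO under 50%, meaning signal dropped by over half, treated as fluorescence quencher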;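 further: labelled aptamer on streptavidin beads without GRK2 as a quench counter-screen; 100% = bead fluorescence of DMSO wells and lower means quenching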
FAM quench DR – quenchers of FAM-labeled RNA aptamer fluorescence, dose response, artefact control for GRK2 aptamer binding project, biochemical, powder set 1, flow cytometry | shares compounds with GRK2 inh | fluorescence ratio to DMSO, % at 11.1 µM | AID 588496, 2011 | Bead-bound FAM RNA aptamer fluorescence quenching; stronger effect = lower value | 35 tested, under 10 active;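 active means compounds that dim the fluorescent label, raw bead signal shifting by over 33 units between lowest and highest dose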
* marks the source's active call; other numbers are inactive results; nt = not tested or not shown. In the library only some 2.1% were active in any assay of this set; here they are far more common.

SMILES | Scp1 inh | GRK2 inh | DNMT1 block | SUMO1-SIM PPI | STEP block | LMPTP block | GRK2 inh confirm | FAM quench CP1 | others
O=C(O)c1cc(O)c2c(c1)[C@H]([C@H]1c3cc(C(=O)O)cc(O)c3C(=O)c3c(O[C@@H]4O[C@H](CO)[C@@H](O)[C@H](O)[C@H]4O)cccc31)c1cccc(OC3O[C@H](CO)[C@@H](O)[C@H](O)[C@H]3O)c1C2=O (stereo not given in full) | 92.4* | 99.0* | 97.1* | 116.2* | 98.5* | 94.1* | 30.3 | 95.2
CCCCCOc1ccc(/C=N/NC(=O)c2nnn(-c3nonc3N)c2CN2CCCCCC2)cc1 | -8.8 | 55.0* | -5.8 | -3.4 | 1.5 | 0.6 | 2.2 | 104.9
Cc1ccccc1NC(=O)N1CCN(C/C=C/c2ccccc2)CC1 | -5.6 | 66.0* | -4.5 | -0.1 | -2.3 | -0.5 | 2.9 | 99.0
COc1ccc(CCNC(=O)CCS(=O)(=O)c2ccc(Br)cc2)cc1OC | 10.8 | 20.0 | 10.5 | 3.1 | -2.1 | -0.6 | 13.2 | 94.8 | Aptamer quench 1=7.4;FAM quench DR=100.0
CCC(NC(=O)c1ccc2nc(Cc3ccc(OC)cc3)oc2c1)c1ccncc1 (stereo not given) | 2.3 | 0.0 | -0.8 | -1.8 | 1.6 | -1.6 | nt | nt
c1ccc(SC23CCCCN(CCC2)C32OCCO2)cc1 (stereo not given) | nt | nt | nt | 10.3 | nt | -0.1 | nt | nt
Cn1c(CCNC(=O)c2ccccc2)nc2cc(NC(=O)C3CCCCC3)ccc21 | -8.4 | 1.0 | 3.0 | 6.4 | -3.9 | -1.6 | -8.4 | 99.4
COc1ccc(-c2csc(/C(C#N)=C\c3cccc([N+](=O)[O-])c3)n2)cc1 | nt | 0.0 | nt | nt | nt | nt | nt | nt
COc1ccc(NC(=O)C(c2ccc(C(F)(F)F)cc2)n2c(=O)c(-c3cc4ccccc4[nH]3)nc3ccccc32)cc1 (stereo not given) | nt | nt | nt | -3.0 | nt | 5.0 | nt | nt
OC(CNCc1ccccc1)COCc1ccc(Cl)cc1 (stereo not given) | -14.6 | 0.0 | 0.8 | -1.3 | -3.2 | -0.4 | nt | nt
CCC1Sc2ccc(S(=O)(=O)CCC(=O)N3CCc4ccccc43)cc2NC1=O (stereo not given) | 21.1 | 57.0* | 3.8 | 3.0 | -0.8 | 0.3 | 2.7 | 97.2 | GRK2 CP2=0.6;FAM quench CP2=104.0
COC(=O)[C@@H]1C(c2c(OC)cc(OC)cc2OC)=NO[C@H]1C(=O)OC | -5.1 | 0.0 | 8.2 | 2.9 | -0.8 | -0.6 | nt | nt | GRK2 CP2=-1.6;FAM quench CP2=99.0
O=Cc1ccc(N2N=C(c3ccccc3)CC2c2ccccc2)cc1 (stereo not given) | -12.8 | 46.0* | -2.8 | -8.7 | 1.1 | 3.3 | 6.3 | 95.1
O=C(COC(=O)c1cc(=O)[nH]c2ccccc12)Nc1nc(-c2ccc(F)cc2)cs1 | 5.8 | nt | -4.8 | -4.9 | 0.2 | 2.5 | nt | nt
COc1ccc(CCNCC(C)c2ccccc2)cc1 (stereo not given) | -18.6 | 4.0 | 1.3 | 2.0 | 1.1 | -1.8 | -0.1 | 105.9
COC(=O)C[C@H]1CC[C@@H](NC(=O)C2CC2)[C@@H](CO)O1 | nt | nt | nt | 5.0 | nt | -3.9 | nt | nt
CN=c1scc(C)n1/N=C/c1ccc2c(c1)OCO2 | -4.6 | 91.0* | -13.2 | -14.8 | -1.9 | 0.2 | -1.3 | 101.0
COc1ccc(CCNC(=O)c2cc3cc(F)ccc3nc2C)cc1OC | -13.3 | 3.0 | 1.3 | 2.3 | 2.1 | -0.4 | nt | nt
CCC(=O)NCCc1nc2cc(NC(=O)Nc3ccccc3)ccc2n1C | -0.9 | 6.0 | 0.2 | 4.2 | -2.9 | -1.1 | -10.0 | 95.9
Cc1ccc(CNC(=O)CN2CCN(c3ccc(F)cc3)CC2)cc1 | 0.3 | 43.0* | -2.5 | 1.9 | -4.5 | -1.2 | 2.3 | 97.4
Cc1nn(-c2ccc(F)cc2)c(Cl)c1/C=C(\CC(=O)O)c1nc2ccccc2s1 | -4.3 | 2.0 | -2.9 | -11.2 | -1.0 | -0.5 | 2.4 | 98.4
C=CCn1c(SC(CCO)C(=O)NCc2ccco2)nc2sc3c(c2c1=O)CCC3 (stereo not given) | 9.7 | 1.0 | 4.8 | 1.6 | 2.4 | 1.9 | nt | nt | GRK2 CP2=12.7;FAM quench CP2=101.0
CC(C)(C)NC(=O)C1(C)CCC(=O)N1CC(F)(F)F (stereo not given) | nt | nt | 6.3 | -3.3 | -1.4 | -0.4 | nt | nt
C=CCn1c(SCC(=O)NC)nc2sc3c(c2c1=O)CCC3 | -4.5 | 1.0 | 0.5 | 0.0 | -2.0 | 0.7 | nt | nt | GRK2 CP2=16.8;FAM quench CP2=99.0
CN(C)c1ccc(/C=N/NC(=O)c2cc(=O)[nH]c3ccccc23)cc1 | 0.2 | 2.0 | 1.4 | -17.2 | -0.5 | 3.2 | nt | nt
O=C(CN1CCN(Cc2ccccc2)CC1)Nc1cccc(Cl)c1Cl | nt | nt | 2.7 | 0.2 | -1.4 | 0.5 | nt | nt
Cc1ccc2[nH]c3c(=O)n(CC(=O)NCCCN4CCN(c5ccc(F)cc5)CC4)ncc3c2c1 | -5.5 | 45.0* | 4.1 | -3.1 | -1.0 | -0.2 | 23.6 | 97.7
